In the library only some 0.72% were active in any assay of this set; here they are far more common.
bIAP inhibitor: bovine intestinal alkaline phosphatase inhibitors, primary screen, selectivity assay for TNAP inhibitor project, biochemical, bovine IAP, CDP-star luminescence. AID 1019, 2008. 190,000 tested, under 10 active. purified bovine IAP, 30 min. inhibition, % at 20 µM. alkaline phosphatase, intestinal [Bos taurus];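 active means over 50% inhibition of intestinal alkaline phosphatase at 20 µM in the single-dose screen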
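System: purified bovine intestinal alkaline phosphatase (IAP) enzyme; Input: IAP diluted 1/65,000,000 in the well; Measured by: CDP-star luminescence signal; Compound dosing: 20 µM single dose; Incubation: 30 min reaction at room temperature.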
mIAP inh: inhibitors of mouse IAP, primary screen, biochemical, luminescence, uHTS. AID 2806, 2010. inhibition, % at 10 µM. 330,000 tested, 0.2% active. intestinal alkaline phosphatase [Mus musculus]. purified mouse IAP, CDP-Star luminescence, 30 min;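 active means inhibition of at least 40% at 10 µM in the primary screen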
hIAP act: human IAP activators, primary screen, biochemical, luminescence, uHTS. purified human IAP, CDP-Star luminescence, 30 min; stronger effect = higher value; 1 = vehicle-only enzyme, 0 = enzyme-free background. activation factor at 10 µM. 330,000 tested, 0.16% active. Intestinal-type alkaline phosphatase (Homo sapiens), P09923. AID 2524, 2010;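 active means activation factor of the enzyme at least 2-fold when tested at 20 µM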
Target sequence (P09923 whole entry, looked up): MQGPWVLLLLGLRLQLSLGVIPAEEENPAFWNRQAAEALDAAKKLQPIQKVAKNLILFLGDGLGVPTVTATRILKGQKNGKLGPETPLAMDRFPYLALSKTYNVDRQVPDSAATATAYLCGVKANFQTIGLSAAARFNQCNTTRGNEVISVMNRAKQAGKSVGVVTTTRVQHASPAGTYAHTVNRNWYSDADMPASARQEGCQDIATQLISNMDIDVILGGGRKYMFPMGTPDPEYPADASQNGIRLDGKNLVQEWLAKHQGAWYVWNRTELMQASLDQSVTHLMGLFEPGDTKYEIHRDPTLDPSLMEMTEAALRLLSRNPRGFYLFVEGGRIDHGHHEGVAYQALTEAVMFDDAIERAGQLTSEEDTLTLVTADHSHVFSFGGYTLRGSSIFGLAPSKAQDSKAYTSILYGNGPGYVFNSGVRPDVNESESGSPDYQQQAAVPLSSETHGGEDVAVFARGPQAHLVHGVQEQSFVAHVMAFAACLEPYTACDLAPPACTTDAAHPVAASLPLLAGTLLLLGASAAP
mIAP act: activators of mouse IAP, primary screen, biochemical, luminescence, uHTS; intestinal alkaline phosphatase [Mus musculus]; muIAP, CDP-Star luminescence, 30 min; stronger effect = higher value; 1 = vehicle-only enzyme signal, 0 = enzyme-free wells; activation factor at 10 µM; 330,000 tested, 0.24% active; AID 2805, 2010;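 active means activation factor of at least 2 at 20 µM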
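System: Mouse IAP enzyme | Also added: CDP-Star substrate | Dosing: Compounds dispensed in DMSO | Schedule: 30 min enzyme-substrate-compound incubation at room temperature | Technique: Chemiluminescence readout | Control set: DMSO-only wells and no-enzyme negative control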
bIAP act: bovine intestinal alkaline phosphatase activators, primary screen, biochemical, bovine IAP, CDP-star luminescence. alkaline phosphatase, intestinal [Bos taurus]. activation factor at 20 µM. purified bovine IAP, 30 min; stronger effect = higher value; fold of DMSO-control signal, blank-subtracted. 200,000 tested, 0.17% active;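 active means activation factor of 2 or more at 20 µM, a signal rise over negative controls twice the positive control's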
hIAP block: human IAP inhibitors, primary screen, biochemical, luminescence, uHTS | Intestinal-type alkaline phosphatase (Homo sapiens), P09923 | purified IAP, CDP-Star luminescence, 30 min | inhibition, % at 10 µM | 330,000 tested, 0.12% active | AID 2544, 2010;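 active means inhibition reaching a set limit with compound at 10 µM in the primary screen, cut at about 35% in these data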
hIAP act conf: human IAP activators, confirmation, biochemical, luminescence, single concentration, uHTS hits | 880 tested, 10% active | purified IAP, CDP-Star luminescence, 30 min; stronger effect = lower value | shares compounds with hIAP act | activation (%Activity, negative = activation), % at 8.3 µM;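 active means at least twofold enzyme activation in any of six single-dose repeats, which the averaged readout prints as negative percent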
Numbers stand for hits; - = inactive; . = not tested or not shown.

SMILES	bIAP inhibitor	mIAP inh	hIAP act	mIAP act	bIAP act	hIAP block	hIAP act conf
O=C(NC(=S)NCc1ccccc1)c1cccs1	.	-	-	-	.	40	-
O=C(N/N=C/c1cccc([N+](=O)[O-])c1)c1nc2ccccc2c(=O)[nH]1	.	-	2.4	-	.	-	-
CCOc1ccc(C2NC(=O)C(C#N)=C(S)N2c2cccc(C)c2)cc1OC (centres undefined)	-	-	-	-	-	-	.
CCn1nc(NS(=O)(=O)c2ccccc2)c2cc3ccc(C)cc3nc21	.	-	-	-	.	38.6	-
COC(=O)c1cn(C)c2ccc(S(=O)(=O)N3CCCC3)cc2c1=O	.	-	-	-	.	-	.
CCOC(=O)C1CCN(C(=O)CCC(=O)NNc2nc3ccccc3c3nc(C)nn23)CC1	.	-	2.7	-	.	-	-
CC(=O)C[C@@H](O)CC(=O)[C@H]1OC(=O)[C@H](C)C/C=C\Cc2ccccc21	.	-	-	-	.	-	.
CC(C)(C)OC(=O)NCCCC[C@H](NC(=O)c1[nH]cnc1C(=O)Nc1ccc(CNC(=O)OC(C)(C)C)cc1)C(=O)OC(C)(C)C	.	-	2.7	-	.	-	-
Cc1cccc(CSCc2ccc(C(=O)NC(C)C)o2)c1	.	-	-	-	.	-	.
Cc1ccc(NC(=O)C2CCC(=O)N2)cc1C (centres undefined)	-	-	-	-	-	-	.
Cc1ccc(S(=O)(=O)c2nc(S(C)(=O)=O)sc2NCc2ccc3c(c2)OCO3)cc1	-	-	-	-	-	-	.
Cc1ccc(N/C=C/C(=O)c2ccco2)c(O)c1	.	-	2.16	-	.	-	-
Cc1ccsc1/C=N/Nc1ncnc2nc[nH]c12	-	-	2.3	-	-	-	-
C[C@@H](C(=O)Nc1ccc2ccccc2c1)[C@H]1C[C@]1(C)[C@H](NC(=O)c1cccnc1)c1ccccc1	-	-	-	-	-	-	.
NC(=S)N/N=C/c1ccccc1O	.	-	-	-	.	-	.
COc1ccc(NC(=O)Nc2cc(C)ccc2OC)cc1	-	-	-	-	-	-	.
O=C(Nc1cccc(C(=O)Nc2cccc(Br)c2)c1)c1ccccc1	.	-	-	-	.	-	.
CCOC(=O)c1c(NC(=O)Cn2cc([N+](=O)[O-])cn2)sc2c1CCC2	-	-	-	-	-	35.5	-90.5
Nc1c(C(=O)N/N=C/c2cccnc2)oc2nc(-c3ccccc3)cc(-c3ccco3)c12	.	-	-	-	.	-	.
N#CCSc1nc2ccccc2c2nc3ccccc3n12	-	-	-	-	-	-	.
Cc1c(CCOC(=O)c2cccc([N+](=O)[O-])c2)sc[n+]1CC(=O)c1ccccc1	.	42.8	-	-	-	-	.
CC(=O)NC(Cc1cnc[nH]1)C(=O)O (centres undefined)	-	-	-	-	-	-	.
Cc1ccccc1NC(=S)NCc1ccc2c(c1)cc(C)n2C	-	-	-	-	-	-	.
COc1cccc(C(c2nnnn2C(C)(C)C)N2CCN(C3CCCCC3)CC2)c1OC (centres undefined)	-	.	.	.	-	.	.
N#Cc1cccc(NC(=O)CNc2cccc(S(=O)(=O)N3CCCC3)c2)c1	.	-	-	-	.	-	.
SMILES	bIAP inhibitor	mIAP inh	hIAP act	mIAP act	bIAP act	hIAP block	hIAP act conf
NC(=S)N/N=C/c1cccc(O)c1O	-	-	2.15	-	-	-	-
Cc1cc(C)n(-c2nc(NCCN(C)C)c3c4c(sc3n2)COC(C)(C)C4)n1	.	-	-	-	.	-	.
CC(C)(C)NC(=O)c1ccc2c(c1)C1C3CCC(C3)C1C(c1ccccc1)N2 (centres undefined)	-	-	-	-	-	-	.
Cn1c(/C(C#N)=C(\O)c2ccc(Br)s2)nc2ccccc21	.	-	-	-	.	47.0	-
CC(=O)OCC(=O)[C@@]1(O)CC[C@H]2[C@@H]3CCC4=CC(=O)C=C[C@]4(C)[C@H]3[C@@H](O)C[C@@]21C	.	-	-	-	380	-	.
COc1ccc(/C=N/NC(=O)c2c(C)nc3ccccn23)cc1[N+](=O)[O-]	.	-	-	-	.	-	.
COc1ccc(/C=C/CN2CCC(n3nccc3NC(=O)C3CCCC3)CC2)cc1	.	-	2.09	-	.	-	-
COc1ccc(C(=O)O)c(O)c1	.	-	-	-	.	-	.
CCOC(=O)C1(Cc2ccc(OC)cc2)CCN(C(=O)c2ccc3[nH]ccc3c2)CC1	-	-	-	-	-	-	.
COc1ccc(C(C)NC(=S)NC2CCCC2)cc1OC (centres undefined)	-	-	-	-	-	-	.
CCCCc1c(O)nc(SCC(=O)NC(C)(C)C)n(-c2ccccc2C)c1=O	-	42	-	-	-	-	.
COc1ccc(NC(=O)NCc2ccncc2)c(OC)c1	-	-	-	-	-	-	.
O=C1/C(=C/c2ccc(O)cc2)SC(=S)N1CC1CCCO1 (centres undefined)	.	-	-	-	.	38	-
COC(=O)c1cc(NC(=O)Cn2nc(C)n3cccc3c2=O)cc(C(=O)OC)c1	.	-	-	-	.	38.6	-
CCOC(=O)c1c(NC(=O)CN2CCCCC2)sc2c1CCC(C=O)=C2Cl	-	49	-	-	-	-	.
CCc1nnc(NC(=O)CSc2nnc(C)c(=O)n2N)s1	.	-	-	-	.	46.5	-
Cc1cc(CN2CCCC(CNC(=O)c3ccc(F)cc3)C2)cc(C)c1O (centres undefined)	-	-	-	-	-	-	.
O=C(Cn1cccc1)NC1CCCCCC1	-	-	-	-	-	-	.
N#C/C(=C\c1ccc(-c2cccc([N+](=O)[O-])c2)o1)C(=O)Nc1nc(-c2cccs2)cs1	.	-	-	-	.	46.8	-
C=CCN1CC(O)=C(c2ccccc2)C1=N	-	-	-	-	-	-	.
Cc1cc(C)c(NC(=O)/C(=C/c2ccco2)c2ccccc2)c(C)c1	-	-	-	-	-	-	.
CN1CCN(CCNC(=O)Cn2c(=O)c3cccn3c3ccc(F)cc32)CC1	.	-	-	-	.	38.6	-
O=C1CC(c2ccccc2)n2nc(NC(=O)c3ccccn3)nc2N1 (centres undefined)	-	-	2.37	-	-	-	-
Oc1ccccc1-n1c(-c2ccccc2)ccc1-c1ccccc1	.	-	-	-	.	-	.
